Assay results pooled from the literature.
Lines come from different studies, so protocols differ.
Cell line: MCF-10A
Read-out: cell growth or viability

SMILES | test | conditions | IC50 [µM]
CC(C)C(=O)Nc1ccc([N+](=O)[O-])c(C(F)(F)F)c1 | CCK-8 | 48 h | 21.4
O=C(NC(=S)NCCNC(=S)NC(=O)c1ccc2ccccc2c1)c1ccc2ccccc2c1 | – | 48 h | 86.1
Cc1cc2ncc(-c3ccccc3)nc2cc1C | – | 48 h | > 50
CC(C)[C@H](NC(=O)c1cc(Cl)ccc1OCCNC(=O)OC(C)(C)C)C(=O)Nc1ccc([N+](=O)[O-])cc1Cl | MTT | 72 h | > 60
CCCOc1cccc(-c2cnc3c(n2)CCCC3)c1 | – | 48 h | > 50
C[C@H]1O[C@@H](n2cc(F)c(=O)[nH]c2=O)[C@H](O)[C@@H]1O | CCK-8 | 48 h | 8.51
C[C@](C#N)(COc1cc(C#N)ccc1C(F)(F)F)NC(=O)c1ccc(SC(F)(F)F)cc1 | – | 48 h | ~32.8
COc1ccc(-c2cnc3c(n2)CCCC3)cc1C#N | – | 48 h | > 50
c1ccc2cc(-c3nnc(NC4CCCCC4)[nH]3)ccc2c1 | – | 48 h | 86.6
CCN(CC)CCNC(=O)c1c(C)[nH]c(/C=C2\C(=O)Nc3ccc(F)cc32)c1C | – | 72 h | 4.07
O=C(/C=C/c1ccccc1)c1ccccc1 | resazurin | 72 h | 3.15
CCCc1ccc(-c2cnc3c(n2)CCCC3)cc1 | – | 48 h | > 50
COc1cccc2c1C(=O)c1c(O)c3c(c(O)c1C2=O)C[C@@](O)(C(=O)CO)C[C@@H]3O[C@H]1C[C@H](N)[C@H](O)[C@H](C)O1 | – | 48 h | 2.17
COc1cccc2c1C(=O)c1c(O)c3c(c(O)c1C2=O)C[C@@](O)(C(=O)CO)C[C@@H]3O[C@H]1C[C@H](N)[C@H](O)[C@H](C)O1 | resazurin | 72 h | 0.037
